Experimental data taken from ChEMBL document CHEMBL4406880, “Design, synthesis, and bioactivity of dihydropyrimidine derivatives as kinesin spindle protein inhibitors” (Bioorg Med Chem, 2019).

Key:
Assay type in all cases: functional
[1] = system: OVCAR-4; assay: Growth inhibition of human OVCAR4 cells assessed as growth percentage at 10 uM incubated for 48 hrs by sulforhodamine B assay relative to control; conditions: OVCAR-4, 48 h, read-out: Activity
Outline: (§1)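 NCI-60 one-dose screen. Cells in RPMI 1640 with 5% FBS and 2 mM L-glutamine, seeded at 5,000–40,000 cells/well according to doubling time, and preincubated overnight at 37 °C, 5% CO2. A time-zero plate was TCA-fixed at drug addition. Compound from DMSO stock, final 10 µM, 48 h; DMSO vehicle controls. Fixation with TCA, 10% final (16% for suspension cells). SRB stain, Tris solubilization, A515. Result given as % growth versus untreated cells.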

[2] = system: SF-295; assay: Growth inhibition of human SF295 cells assessed as growth percentage at 10 uM incubated for 48 hrs by sulforhodamine B assay relative to control; conditions: SF-295, 48 h, read-out: Activity
Outline: (§2)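 NCI-60 single-dose screen. Cells were grown in RPMI 1640 with 5% FBS and 2 mM L-glutamine and plated at 5,000–40,000 cells/well. After an overnight preincubation at 37 °C in 5% CO2, compound was added at a final 10 µM from a DMSO stock, with DMSO/PBS controls. After 48 h, cells were TCA-fixed and stained with 0.4% SRB, and absorbance was read at 515 nm. Growth is given as a percentage of untreated control.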

[3] = system: LOX IMVI; assay: Growth inhibition of human LOXIMVI cells assessed as growth percentage at 10 uM incubated for 48 hrs by sulforhodamine B assay relative to control; conditions: read-out: Activity; outline: as §1
[4] = system: SK-MEL-5; assay: Growth inhibition of human SK-MEL-5 cells assessed as growth percentage at 10 uM incubated for 48 hrs by sulforhodamine B assay relative to control; conditions: SK-MEL-5, 48 h, read-out: Activity; outline: as §2
[5] = system: SNB-19; assay: Growth inhibition of human SNB19 cells assessed as growth percentage at 10 uM incubated for 48 hrs by sulforhodamine B assay relative to control; conditions: SNB-19, 48 h, read-out: Activity; outline: as §2
[6] = system: UACC-62; assay: Growth inhibition of human UACC62 cells assessed as growth percentage at 10 uM incubated for 48 hrs by sulforhodamine B assay relative to control; conditions: UACC-62, 48 h, read-out: Activity; outline: as §2
[7] = system: Hs-578T; assay: Growth inhibition of human Hs 578T cells assessed as growth percentage at 10 uM incubated for 48 hrs by sulforhodamine B assay relative to control; conditions: read-out: Activity; outline: as §1
[8] = system: U-251; assay: Growth inhibition of human U251 cells assessed as growth percentage at 10 uM incubated for 48 hrs by sulforhodamine B assay relative to control; conditions: U-251, 48 h, read-out: Activity; outline: as §2
[9] = system: SK-MEL-2; assay: Growth inhibition of human SK-MEL-2 cells assessed as growth percentage at 10 uM incubated for 48 hrs by sulforhodamine B assay relative to control; conditions: SK-MEL-2, 48 h, read-out: Activity; outline: as §2
[10] = system: MDA-MB-231; assay: Growth inhibition of human MDA-MB-231 cells assessed as growth percentage at 10 uM incubated for 48 hrs by sulforhodamine B assay relative to control; conditions: MDA-MB-231, 48 h, read-out: Activity; outline: as §1
[11] = system: CCRF-CEM; assay: Growth inhibition of human CCRF-CEM cells assessed as growth percentage at 10 uM incubated for 48 hrs by sulforhodamine B assay relative to control; conditions: read-out: Activity
Outline: (§3)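 NCI-60 one-dose screen: cells in RPMI 1640 with 5% FBS and 2 mM L-glutamine, plated at 5,000–40,000 cells/well and preincubated 24 h at 37 °C, 5% CO2. Compound is added from a DMSO stock to a final 10 µM and incubated 48 h. Cells are TCA-fixed and stained with sulforhodamine B, read at 515 nm. Output is % growth versus untreated control, with a time-zero plate.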

[12] = system: K562; assay: Growth inhibition of human K562 cells assessed as growth percentage at 10 uM incubated for 48 hrs by sulforhodamine B assay relative to control; conditions: K562, 48 h, read-out: Activity; outline: as §1
[13] = system: M14; assay: Growth inhibition of human M14 cells assessed as growth percentage at 10 uM incubated for 48 hrs by sulforhodamine B assay relative to control; conditions: M14, 48 h, read-out: Activity; outline: as §1
[14] = system: BT-549; assay: Growth inhibition of human BT549 cells assessed as growth percentage at 10 uM incubated for 48 hrs by sulforhodamine B assay relative to control; conditions: BT-549, 48 h, read-out: Activity; outline: as §3
[15] = system: A549; assay: Growth inhibition of human A549/ATCC cells assessed as growth percentage at 10 uM incubated for 48 hrs by sulforhodamine B assay relative to control; conditions: A549, 48 h, read-out: Activity; outline: as §3
[16] = system: SR; assay: Growth inhibition of human SR cells assessed as growth percentage at 10 uM incubated for 48 hrs by sulforhodamine B assay relative to control; conditions: read-out: Activity; outline: as §2
[17] = system: MCF7; assay: Growth inhibition of human MCF7 cells assessed as growth percentage at 10 uM incubated for 48 hrs by sulforhodamine B assay relative to control; conditions: MCF7, 48 h, read-out: Activity; outline: as §1
[18] = system: EKVX; assay: Growth inhibition of human EKVX cells assessed as growth percentage at 10 uM incubated for 48 hrs by sulforhodamine B assay relative to control; conditions: read-out: Activity; outline: as §3
[19] = system: HL-60(TB); assay: Growth inhibition of human HL-60(TB) cells assessed as growth percentage at 10 uM incubated for 48 hrs by sulforhodamine B assay relative to control; conditions: HL-60, 48 h, read-out: Activity
Outline: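 NCI-60 single-dose screen. Cells in RPMI 1640 with 5% FBS and 2 mM L-glutamine are plated at 5,000–40,000 cells/well and preincubated overnight at 37 °C, 5% CO2. Compound is added from a DMSO stock at 10 µM final for 48 h. Cells are TCA-fixed (suspension cells 16% final) and stained with SRB. Absorbance is read at 515 nm, and percentage growth is calculated against untreated controls with a time-zero plate.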

[20] = system: UACC-257; assay: Growth inhibition of human UACC257 cells assessed as growth percentage at 10 uM incubated for 48 hrs by sulforhodamine B assay relative to control; conditions: UACC-257, 48 h, read-out: Activity; outline: as §2
[21] = system: NCI-H522; assay: Growth inhibition of human NCI-H522 cells assessed as growth percentage at 10 uM incubated for 48 hrs by sulforhodamine B assay relative to control; conditions: NCI-H522, 48 h, read-out: Activity; outline: as §1
[22] = system: HCT-15; assay: Growth inhibition of human HCT15 cells assessed as growth percentage at 10 uM incubated for 48 hrs by sulforhodamine B assay relative to control; conditions: HCT-15, 48 h, read-out: Activity; outline: as §3
[23] = system: SF-539; assay: Growth inhibition of human SF539 cells assessed as growth percentage at 10 uM incubated for 48 hrs by sulforhodamine B assay relative to control; conditions: SF-539, 48 h, read-out: Activity; outline: as §2
[24] = system: RPMI-8226; assay: Growth inhibition of human RPMI8226 cells assessed as growth percentage at 10 uM incubated for 48 hrs by sulforhodamine B assay relative to control; conditions: RPMI-8226, 48 h, read-out: Activity; outline: as §2

| SMILES | growth at 10 µM [1] [%] | growth at 10 µM [2] [%] | growth at 10 µM [3] [%] | growth at 10 µM [4] [%] | growth at 10 µM [5] [%] | growth at 10 µM [6] [%] | growth at 10 µM [7] [%] | growth at 10 µM [8] [%] | growth at 10 µM [9] [%] | growth at 10 µM [10] [%] | growth at 10 µM [11] [%] | growth at 10 µM [12] [%] | growth at 10 µM [13] [%] | growth at 10 µM [14] [%] | growth at 10 µM [15] [%] | growth at 10 µM [16] [%] | growth at 10 µM [17] [%] | growth at 10 µM [18] [%] | growth at 10 µM [19] [%] | growth at 10 µM [20] [%] | other results |
| --- | --- | --- | --- | --- | --- | --- | --- | --- | --- | --- | --- | --- | --- | --- | --- | --- | --- | --- | --- | --- | --- |
| COCCOC(=O)C1=C(C)NC(=O)NC1c1ccc2c(c1)OCO2 (racemic) | 94.4 | 98.5 | 98.6 | 100 | 95.6 | 96 | 103 | 98.3 | 104 | 98.8 | 99 | 97.4 | 104 | 106 | 101 | 105 | 96.8 | 99.1 | 99.7 | 103 | growth at 10 µM [21]: 91.8%; growth at 10 µM [22]: 101%; growth at 10 µM [23]: 101%; growth at 10 µM [24]: 101% |
| CC1=C(C(=O)OCc2ccccc2)C(c2ccc3c(c2)OCO3)NC(=O)N1 (racemic) | 91 | 95.3 | 97.9 | 89.8 | 96.1 | 86.6 | 98.1 | 99.5 | 101 | 104 | 103 | 107 | 97.4 | 80.2 | 106 | 104 | 101 | 95.8 | 97 | 103 | growth at 10 µM [21]: 87.7%; growth at 10 µM [22]: 98.1%; growth at 10 µM [23]: 97.8%; growth at 10 µM [24]: 89.1% |
| CC(=O)N1C(=S)NC(C)=C(C(=O)OC(C)C)C1c1ccc2c(c1)OCO2 (racemic) | 100 | 99.4 | 98.8 | 100 | 98.1 | 95.6 | 98 | 92.6 | 110 | 88.9 | 81.5 | 83.2 | 96.8 | 99.3 | 99.4 | 89.6 | 97.2 | 99.7 | 99.3 | 104 | growth at 10 µM [21]: 78%; growth at 10 µM [22]: 99.3%; growth at 10 µM [23]: 98.2%; growth at 10 µM [24]: 73.9% |
| CC1=C(C(=O)OCc2ccccc2)C(c2ccc3c(c2)OCO3)NC(=S)N1 (racemic) | 84.5 | 102 | 98.5 | 88.9 | 103 | 91.2 | 90.2 | 95.8 | 96.7 | 105 | 100 | 75.2 | 102 | 103 | 93.7 | 77.2 | 86.8 | 97.5 | 56.1 | 96.7 | growth at 10 µM [21]: 89.5%; growth at 10 µM [22]: 96.5%; growth at 10 µM [23]: 99.3%; growth at 10 µM [24]: 76.5% |
